ChEMBL document CHEMBL4715820, “Aglycone Ebselen and β-d-Xyloside Primed Glycosaminoglycans Co-contribute to Ebselen β-d-Xyloside-Induced Cytotoxicity” (J Med Chem, 2018)
The source made the active and inactive calls. The calls are words filed in the database; no cut-off is given here.

Key:
[1] = Induction of GAG priming in CHO pgsA-745 cells assessed as change in UA-GalNAc6S relative intensity level at 10 uM incubated for 24 hrs by LC-MS analysis (reference value: 29.19); type: functional; details: Cricetulus griseus, time 48 hrs, in the assay text read “incubated for 48 hrs” for “incubated for 24 hrs”
How it was run: (§1)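 Disaccharide LC-MS: CHO pgsA-745 cells treated at 10 μM in 0.1% DMSO, GAGs purified from cells or medium, digested with 1 mU chondroitinase ABC (5 mM NH4Ac pH 7.0, 37 °C, 24 h); treated samples PMP-labelled, DMSO controls D5-PMP-labelled, mixed at equal cellular protein (1 mg), co-injected on C18 capillary LC, negative-ion MS; paired ion intensities compared.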

[2] = Induction of GAG priming in CHO pgsA-745 cells assessed as increase in delta-UA-GalNAc6S level in from the cell culture media at 10 uM incubated for 24 hrs by LC-MS analysis relative to control; type: functional; details: Cricetulus griseus, time 48 hrs, in the assay text read “incubated for 48 hrs” for “incubated for 24 hrs”; how it was run: as §1
HCT-116 [3] = assay: Cytotoxicity in human HCT-116 cells assessed as reduction in cell viability incubated for 48 hrs by resazurin dye based assay; type: functional; details: for IC50: HCT-116, 48 h
How it was run: (§2)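 Cells seeded at 2000/well, 24 h later exposed to serial dilutions (0.1% DMSO vehicle) in complete medium for 48 h; resazurin (2 mg/mL stock) then added for 16 h; fluorescence at 544 nm excitation/595 nm emission, proportional to living cells. Triplicate wells, repeated twice; IC50 from concentration-response.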

[4] = (§3) Induction of GAG biosynthesis in CHO pgsA-745 cells assessed as increase in GalN level at 10 uM incubated for 48 hrs by immunostaining based confocal microscopic analysis relative to control; type: functional, Cricetulus griseus
HCT-116 [5] = assay: Induction of cell cycle arrest in human HCT-116 cells assessed as G2/M cell population level at 12.5 uM incubated for 24 hrs by propidium iodide /RNase staining based flow cytometry; type: functional
How it was run: (§4)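 HCT116 cells (6 × 10^4/well, six-well plates) treated after 24 h for 24 h (12.5 or 15 μM for one conjugate, 20 μM for others; 0.1% DMSO vehicle); floating and trypsinized cells fixed in 70% ethanol at 4 °C overnight, stained with PI/RNase 15 min at room temperature, DNA content by flow cytometry; phase distribution versus control.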

A549 = assay: Cytotoxicity in human A549 cells assessed as reduction in cell viability incubated for 48 hrs by resazurin dye based assay; type: functional; details: for IC50: A549, 48 h; how it was run: as §2
HCT-116 [6] = assay: Induction of cell cycle arrest in human HCT-116 cells assessed as G2/M cell population level at 15 uM incubated for 24 hrs by propidium iodide /RNase staining based flow cytometry; type: functional; how it was run: as §4
HCT-116 [7] = assay: Induction of cell cycle arrest in human HCT-116 cells assessed as increase in G2/M cell population level at 12.5 uM incubated for 24 hrs by propidium iodide /RNase staining based flow cytometry relative to control; type: functional; how it was run: as §4
HCT-116 [8] = assay: Induction of apoptosis in human HCT-116 cells assessed as increase in late apoptosis level at 7.5 uM […] by annexin-V/propidium iodide staining based flow cytometry relative to control; type: functional, cell-based
HCT-116 [9] = assay: Induction of apoptosis in human HCT-116 cells assessed as late apoptosis level at 12.5 uM […] by annexin-V/propidium iodide staining based flow cytometry relative to control; type: functional
[10] = Induction of GAG priming in CHO pgsA-745 cells assessed as increase in non-sulfated delta-UA-GalNAc level in from the cell culture media at 10 uM incubated for 48 hrs by LC-MS analysis relative to control; details: Cricetulus griseus
[11] = Induction of GAG priming in CHO pgsA-745 cells assessed as increase in delta-UA-GalNAc4S level in from the cell culture media at 10 uM incubated for 24 hrs by LC-MS analysis relative to control; type: functional; details: Cricetulus griseus, time 48 hrs, in the assay text read “48 hrs” for “24 hrs”; how it was run: as §1
HT-29 = assay: Cytotoxicity in human HT-29 cells assessed as reduction in cell viability incubated for 48 hrs by resazurin dye based assay; type: functional; details: for IC50: HT-29, 48 h; how it was run: as §2
HCT-116 [12] = assay: Induction of apoptosis in human HCT-116 cells assessed as increase in early apoptosis level at 7.5 uM […] by annexin-V/propidium iodide staining based flow cytometry relative to control; type: functional
CHO [13] = assay: Induction of GAG biosynthesis in CHO pgsA-745 cells assessed as increase in GlcN level in culture media at 10 uM incubated for 48 hrs by immunostaining based confocal microscopic analysis relative to control; type: functional, cell-based; details: Cricetulus griseus
[14] = Induction of GAG priming in CHO pgsA-745 cells assessed as change in UA-GalNAc4S relative intensity level at 10 uM incubated for 24 hrs by LC-MS analysis (reference value: 2.9); type: functional; details: Cricetulus griseus, time 48 hrs, in the assay text read “incubated for 48 hrs” for “incubated for 24 hrs”; how it was run: as §1
CHO [15] = assay: Induction of GAG priming in CHO pgsA-745 cells assessed as increase in FGF7/GAGs/FGFR2B ternary complex formation at 10 uM incubated for 24 hrs by confocal microscopy; type: functional, cell-based; details: Cricetulus griseus
How it was run: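 Ternary complex assay: CHO pgsA-745 cells on coverslips treated 10 μM with 0.1% DMSO for 24 h at 37 °C, fixed in 4% formaldehyde 15 min, then incubated sequentially with FGFR2B-Fc, FGF7 and Protein A-Alexa Fluor 647; bound receptor imaged by confocal microscopy at 665 nm […].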

[16] = (§5) Induction of GAG biosynthesis in CHO pgsA-745 cells assessed as increase in GlcN level at 10 uM incubated for 48 hrs by immunostaining based confocal microscopic analysis relative to control; type: functional, Cricetulus griseus
CHO [17] = assay: Induction of GAG biosynthesis in CHO pgsA-745 cells assessed as increase in GalN level in culture media at 10 uM incubated for 48 hrs by immunostaining based confocal microscopic analysis relative to control; type: functional, cell-based; details: Cricetulus griseus
CHO [18] = assay: Induction of GAG priming in CHO pgsA-745 cells assessed as increase in specific CS staining […] at 10 uM incubated for 24 hrs by immunostaining based flow cytometry; type: functional, cell-based; details: Cricetulus griseus
How it was run: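 CHO pgsA-745 cells treated 10 μM with 0.1% DMSO 24 h at 37 °C, trypsinized, fixed in 4% formaldehyde, digested with 1 mU chondroitinase ABC 20 min at 37 °C, stained overnight at 4 °C with mAb 2B6 then Alexa Fluor 488 anti-mouse secondary; fluorescence intensity read by flow cytometry.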

NCI-H1299 = assay: Cytotoxicity in human NCI-H1299 cells assessed as reduction in cell viability incubated for 48 hrs by resazurin dye based assay; type: functional; details: for IC50: NCI-H1299, 48 h; how it was run: as §2
HCT-116 [19] = assay: Induction of apoptosis in human HCT-116 cells assessed as early apoptosis level at 12.5 uM […] by annexin-V/propidium iodide staining based flow cytometry relative to control; type: functional
[20] = Induction of GAG priming in CHO pgsA-745 cells assessed as change in UA-GalNAc relative intensity level at 10 uM incubated for 24 hrs by LC-MS analysis (reference value: 44.74); type: functional, Cricetulus griseus; how it was run: as §1
[21] = Induction of GAG priming in CHO pgsA-745 cells assessed as increase in non-sulfated delta-UA-GalNAc level in from the cell culture media at 10 uM incubated for 24 hrs by LC-MS analysis relative to control; type: functional; details: Cricetulus griseus, time 48 hrs, in the assay text read “incubated for 48 hrs” for “incubated for 24 hrs”; how it was run: as §1
CHO [22] = assay: as §3; type: functional; details: Cricetulus griseus
[23] = Induction of GAG priming in CHO pgsA-745 cells assessed as change in UA-GalNAc relative intensity level at 10 uM incubated for 24 hrs by LC-MS analysis (reference value: 8.99); type: functional, Cricetulus griseus; how it was run: as §1
[24] = Induction of GAG priming in CHO pgsA-745 cells assessed as change in UA-GalNAc6S relative intensity level at 10 uM incubated for 24 hrs by LC-MS analysis (reference value: 9.52); type: functional; details: Cricetulus griseus, time 48 hrs, in the assay text read “incubated for 48 hrs” for “incubated for 24 hrs”; how it was run: as §1
CHO [25] = assay: as §5; type: functional; details: Cricetulus griseus
[26] = Induction of GAG priming in CHO pgsA-745 cells assessed as change in UA-GalNAc4S relative intensity level at 10 uM incubated for 24 hrs by LC-MS analysis (reference value: 1.01); type: functional; details: Cricetulus griseus, time 48 hrs, in the assay text read “incubated for 48 hrs” for “incubated for 24 hrs”; how it was run: as §1
HCT-116 [27] = assay: Induction of apoptosis in human HCT-116 cells assessed as increase in late apoptosis level at 40 uM incubated for 24 hrs by annexin-V/propidium iodide staining based flow cytometry relative to control; type: functional, cell-based
How it was run: (§6)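 HCT116 cells were seeded at 6 × 10^4 cells/well and treated 24 h later in medium containing 0.1% DMSO, with DMSO alone as the control. Floating and trypsinized adherent cells were pooled and washed in binding buffer. They were stained with Annexin V/PI for 15 min at room temperature and read by flow cytometry. Early apoptotic cells were FITC+/PI−; late apoptotic cells were FITC+/PI+.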

HCT-116 [28] = assay: Induction of cell cycle arrest at S phase in human HCT-116 cells at 40 uM incubated for 24 hrs by propidium iodide /RNase staining based flow cytometry; type: functional
How it was run: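 HCT116 cells (6 × 10^4/well) were seeded, then exposed 24 h later in complete medium, with 0.1% DMSO as the control. After 24 h, medium cells and trypsinized adherent cells were combined. Pellets were fixed in 70% ethanol at 4 °C overnight and stained with PI/RNase buffer for 15 min at room temperature. Phase distribution (G0/G1, S, G2/M) was measured by flow cytometry.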

HCT-116 [29] = assay: Induction of apoptosis in human HCT-116 cells assessed as increase in early apoptosis level at 40 uM incubated for 24 hrs by annexin-V/propidium iodide staining based flow cytometry relative to control; type: functional, cell-based; how it was run: as §6

With `CC(=O)O[C@@H]1[C@@H](OC(C)=O)[C@H](OC(C)=O)CO[C@H]1n1[se]c2ccccc2c1=O` the “fold change (FC)” value [1] was 100, the “fold change (FC)” value [2] was 3.4 and the Activity (HCT-116 [3]) was “Dose-dependent effect”. For the same molecule, the IC50 (HCT-116 [3]) was 6.4 µM, the “fold change (FC)” value [4] was 27.6 and the Activity (HCT-116 [5]) was 45.2%. The Activity (A549) was “Dose-dependent effect”, the IC50 (A549) was 7 µM and the Activity (HCT-116 [6]) was 51.9%. For the same molecule, the “fold change (FC)” value (HCT-116 [7]) was 1.3, the Activity (HCT-116 [8]) was “Active” and the Activity (HCT-116 [9]) was 13.18%. The “fold change (FC)” value [10] was 2.24, the “fold change (FC)” value [11] was 34.5 and the Activity (HT-29) was “Dose-dependent effect”. The IC50 (HT-29) was 7.3 µM, the “fold change (FC)” value (HCT-116 [12]) was 27.7 and the Activity (CHO [13]) was “inactive”. The “fold change (FC)” value [14] was 100, the Activity (CHO [15]) was “Active” and the “fold change (FC)” value [16] was 12.2. For the same molecule, the Activity (CHO [17]) was “inactive”, the Activity (CHO [18]) was “Active” and the Activity (NCI-H1299) was “Dose-dependent effect”. The IC50 (NCI-H1299) was 7 µM, the Activity (HCT-116 [19]) was 10.97% and the “fold change (FC)” value [20] was 100.
With `O[C@@H]1[C@@H](O)[C@H](Oc2ccccc2)OC[C@H]1O` the “fold change (FC)” value [2] was 10.5, the “fold change (FC)” value [21] was 11 and the Activity (CHO [22]) was “Active”. The “fold change (FC)” value [11] was “<=99”, the Activity (CHO [13]) was “Active” and the “fold change (FC)” value [23] was 100. The Activity (CHO [15]) was “inactive”, the “fold change (FC)” value [24] was 100 and the Activity (CHO [25]) was “Active”. For the same molecule, the Activity (CHO [17]) was “Active” and the “fold change (FC)” value [26] was 100.
For `O=c1c2ccccc2[se]n1-c1ccccc1` [EBSELEN], the Activity (HCT-116 [27]) was “Active”, the Activity (HCT-116 [28]) was “Active” and the IC50 (HCT-116 [3]) was 50 µM. The IC50 (A549) was 16.8 µM, the Activity (HCT-116 [29]) was “Active” and the IC50 (HT-29) was 50.4 µM. For the same molecule, the IC50 (NCI-H1299) was 27.7 µM.
